Common to all, as to format: ADME
In data set [1] the target is T1, UDP-glucuronosyltransferase 2B7 (Homo sapiens, UniProt P16662).
T1 sequence (P16662 whole entry): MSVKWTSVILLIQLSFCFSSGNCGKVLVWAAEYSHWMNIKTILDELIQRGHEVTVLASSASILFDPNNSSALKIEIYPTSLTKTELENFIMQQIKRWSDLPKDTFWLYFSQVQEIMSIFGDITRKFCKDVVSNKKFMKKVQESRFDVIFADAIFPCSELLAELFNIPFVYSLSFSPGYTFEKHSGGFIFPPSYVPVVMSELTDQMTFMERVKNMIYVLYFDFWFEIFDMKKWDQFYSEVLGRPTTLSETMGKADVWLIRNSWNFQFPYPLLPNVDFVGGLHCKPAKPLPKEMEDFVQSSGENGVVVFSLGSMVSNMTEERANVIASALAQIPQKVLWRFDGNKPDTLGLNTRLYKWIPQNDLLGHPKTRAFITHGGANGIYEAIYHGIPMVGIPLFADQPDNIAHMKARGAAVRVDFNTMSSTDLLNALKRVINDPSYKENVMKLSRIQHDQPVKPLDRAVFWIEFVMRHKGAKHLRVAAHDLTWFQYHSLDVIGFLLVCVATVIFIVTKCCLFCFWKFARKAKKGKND
As to the kind of experiment: Drug metabolism assessed as recombinant human C-terminal His-tagged UGT2B7-mediated 16-epiestriol-16-glucuronide formation after 15 to 60 mins by Michaelis-Menten equation analysis in presence of UDPGA. The conditions noted are these: recombinant enzyme. A digest of the protocol:
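For kinetics, the aglycone ranged from 0.2 to 300 μM in DMSO (10% final) with 5 mM UDPGA, 10 mM MgCl₂ and 50 mM phosphate pH 7.4. Enzyme was UGT-enriched insect cell membranes. Incubation was 15–60 min at 37°C, in triplicate, keeping substrate consumption ≤10%. Products were measured by HPLC and fitted to Michaelis-Menten. Rates were normalized to expression level.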

In data set [2] the target is T1, UDP-glucuronosyltransferase 2B7. As to the kind of experiment: Inhibition of recombinant human C-terminal His-tagged UGT2B7 after 15 to 60 mins by Michaelis-Menten equation analysis in presence of UDPGA. A digest of the protocol:
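Kinetics with His-tagged UGT-enriched insect-cell membranes (5 or 50 µg): aglycone 0.2–300 µM in 10% DMSO, 5 mM UDPGA, 10 mM MgCl₂, 50 mM phosphate pH 7.4, 15–60 min at 37°C. Substrate consumption kept at or below 10%. Glucuronides quantified by HPLC in triplicate, rates normalized to expression, and data fitted to Michaelis-Menten.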

For data set [3], the target named is T2, UDP-glucuronosyltransferase 1A3 (Homo sapiens, UniProt P35503).
T2 sequence (P35503 whole entry): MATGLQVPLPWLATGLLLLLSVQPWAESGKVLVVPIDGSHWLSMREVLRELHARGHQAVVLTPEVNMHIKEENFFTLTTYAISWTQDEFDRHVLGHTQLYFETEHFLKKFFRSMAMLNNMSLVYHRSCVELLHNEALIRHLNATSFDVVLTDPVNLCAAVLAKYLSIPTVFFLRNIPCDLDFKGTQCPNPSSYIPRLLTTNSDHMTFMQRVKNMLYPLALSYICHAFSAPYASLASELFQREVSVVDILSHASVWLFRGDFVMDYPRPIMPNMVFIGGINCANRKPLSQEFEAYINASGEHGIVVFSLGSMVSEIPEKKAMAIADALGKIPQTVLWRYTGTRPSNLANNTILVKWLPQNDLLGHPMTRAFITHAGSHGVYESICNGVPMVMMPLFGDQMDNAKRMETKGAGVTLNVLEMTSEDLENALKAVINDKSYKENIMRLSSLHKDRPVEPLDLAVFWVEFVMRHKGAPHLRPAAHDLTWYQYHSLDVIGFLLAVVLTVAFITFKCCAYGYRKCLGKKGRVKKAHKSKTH
As to the kind of experiment: Drug metabolism assessed as recombinant human C-terminal His-tagged UGT1A3-mediated 13-epiestradiol-3-glucuronide formation at 200 uM after 15 to 60 mins by HPLC analysis in presence of UDPGA. To be noted: recombinant enzyme. A digest of the protocol: (§1)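 Screening at a single substrate concentration of 200 μM, in triplicate. The reaction used 5 or 50 µg of UGT-enriched insect cell membranes in 50 mM phosphate pH 7.4 with 10 mM MgCl₂ and 5 mM UDPGA, 10% final DMSO. Incubation was 15–60 min at 37°C. Perchloric acid stopped the reaction and supernatants were analysed by HPLC. Controls lacked UDPGA. Rates were normalized to relative UGT expression level.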

In data set [4] the target is T3, UDP-glucuronosyltransferase 2B15 (Homo sapiens, UniProt P54855).
T3 sequence (P54855 whole entry): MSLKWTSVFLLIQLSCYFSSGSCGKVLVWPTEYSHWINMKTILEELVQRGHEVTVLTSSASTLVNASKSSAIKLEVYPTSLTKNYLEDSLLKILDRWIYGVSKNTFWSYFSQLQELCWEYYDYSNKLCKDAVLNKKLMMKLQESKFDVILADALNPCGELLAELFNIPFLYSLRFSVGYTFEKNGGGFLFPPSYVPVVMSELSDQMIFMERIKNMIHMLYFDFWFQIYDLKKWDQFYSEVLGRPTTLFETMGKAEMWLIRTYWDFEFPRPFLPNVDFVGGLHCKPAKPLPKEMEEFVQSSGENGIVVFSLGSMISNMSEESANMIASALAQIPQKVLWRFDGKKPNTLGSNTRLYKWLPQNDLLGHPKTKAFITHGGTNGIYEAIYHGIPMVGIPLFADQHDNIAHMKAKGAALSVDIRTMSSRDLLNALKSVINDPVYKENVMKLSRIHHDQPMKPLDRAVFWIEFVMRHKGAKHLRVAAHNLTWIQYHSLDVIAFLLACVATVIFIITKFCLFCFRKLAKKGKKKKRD
As to the kind of experiment: Drug metabolism assessed as recombinant human C-terminal […]-mediated estradiol-3-glucuronide/estradiol-17-glucuronide formation at 200 uM after 15 to 60 mins by HPLC analysis in presence of UDPGA. To be noted: recombinant enzyme.

Data set [5] addresses UDP-glucuronosyltransferase 1A10 (Homo sapiens, UniProt Q9HAW8, F93G). As to the kind of experiment: Drug metabolism assessed as human UGT1A10 F93G mutant-mediated estradiol-3-glucuronide formation at 200 uM after 15 to 60 mins by HPLC analysis in presence of UDPGA. An outline of the steps: as §1

From ChEMBL document CHEMBL3525985, “Regiospecificity and stereospecificity of human UDP-glucuronosyltransferases in the glucuronidation of estriol, 16-epiestriol, 17-epiestriol, and 13-epiestradiol” (Drug Metab Dispos, 2013) come the findings set out here.

UDP-glucuronosyltransferase 1A10, sequence (Q9HAW8 26-530 F93G limits assumed): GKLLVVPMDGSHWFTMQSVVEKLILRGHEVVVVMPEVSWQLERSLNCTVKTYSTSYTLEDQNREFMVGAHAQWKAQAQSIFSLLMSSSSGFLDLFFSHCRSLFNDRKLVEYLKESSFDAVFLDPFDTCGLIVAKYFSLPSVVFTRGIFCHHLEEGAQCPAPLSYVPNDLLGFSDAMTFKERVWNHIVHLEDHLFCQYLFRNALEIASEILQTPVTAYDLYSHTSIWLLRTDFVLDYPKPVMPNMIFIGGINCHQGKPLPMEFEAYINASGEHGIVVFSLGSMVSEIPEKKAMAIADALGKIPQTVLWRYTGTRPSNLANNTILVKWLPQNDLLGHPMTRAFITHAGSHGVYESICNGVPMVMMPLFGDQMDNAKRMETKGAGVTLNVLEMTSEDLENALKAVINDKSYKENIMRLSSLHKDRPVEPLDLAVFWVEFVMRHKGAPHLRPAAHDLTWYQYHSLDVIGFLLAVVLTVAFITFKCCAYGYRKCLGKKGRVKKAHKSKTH

What is called Ki is the dissociation constant of the complex between target and ligand, obtained from inhibition or displacement. Regarding `C[C@]12CC[C@@H]3c4ccc(O)cc4CC[C@H]3[C@@H]1C[C@H](O)[C@@H]2O` [EPIESTRIOL], the Drug metabolism in data set [1] worked out at 2700 pmol/min/mg. For the same compound, in data set [2], the Ki worked out at 162 µM.
In the case of `C[C@@]12CC[C@@H]3c4ccc(O)cc4CC[C@H]3[C@@H]1CC[C@@H]2O`, the Drug metabolism result in data set [3] is listed as “metabolite_detected”.
Regarding `C[C@]12CC[C@@H]3c4ccc(O)cc4CC[C@H]3[C@@H]1CC[C@@H]2O` [ESTRADIOL], the Drug metabolism result in data set [4] and in data set [5] was “metabolite_detected” throughout.
